Results gathered from unrelated publications.
Lines come from different studies, so protocols differ.
Target: Serine/threonine-protein kinase PAK 1 (PAK1, Homo sapiens, UniProt Q13153)

| SMILES | test | setting | remaining binding |
| --- | --- | --- | --- |
| O=C(c1ccc(Nc2ncc(Cl)c(-c3cc4ccccc4s3)n2)cc1)N1CCC(N2CCCC2)CC1 | binding, competition with immobilised ligand | 1 µM | 85% |
| F[C@@H]1CCN(c2nccc(-c3cnn4ncccc34)n2)C1 | binding | 1 µM | 100% |
| C[C@@H](c1ccc(-n2cnc3c(N)ncnc32)cc1)N1CCc2nn(C)c(Cc3ccccc3)c2C1=O | binding, competition with immobilised ligand | 0.1 µM | 97% |
| CO[C@@H](C)c1c(Nc2ccc([C@@H](N(C)C(=O)C3CCS(=O)(=O)CC3)C(F)(F)F)cc2)cnc2cc(Cl)nn12 | cell-free assay, competition with immobilised ligand | 1 µM | 83% |
| Cc1cnc(Nc2ccc(C(=O)N3CCC(N4CCCC4)CC3)cc2)nc1-c1cc2ccccc2s1 | binding, competition with immobilised ligand | 1 µM | 98% |
| c1cnn2ncc(-c3ccnc(N4CCC45COC5)n3)c2c1 | binding | 1 µM | 90% |
| O=C(NCCCN1CCOCC1)c1ccc(Nc2ncc(Cl)c(-c3ccc(Cl)s3)n2)cc1 | binding, competition with immobilised ligand | 1 µM | 98% |
| C[C@H](c1ccnc(Nc2nc3ccc(-c4cc(N(C)C)ncn4)cc3[nH]2)c1)N1CCN(C(=O)CC(F)(F)F)CC1 | cell-free assay, competition with immobilised ligand | 0.1 µM | 77% |
| CN(c1nccc(-c2cnn3ncccc23)n1)C1CC1 | binding | 1 µM | 100% |
| COc1cnc(Nc2cccc(S(N)(=O)=O)c2)nc1N1CCN(c2ccccc2)C(=O)C1 | binding, competition with immobilised ligand | 1 µM | 100% |
| C[C@@H]1CN(c2ccc3ncc(-c4ccc5[nH]nc(C6CC6)c5c4)n3n2)C[C@H](C)O1 | binding, competition with immobilised ligand | 50 nM | 100% |
| N[C@@H]1CCN(c2nccc(-c3cnn4ncccc34)n2)C1 | binding | 1 µM | 100% |
| FC(F)(F)c1ccc2c(c1)nc(-c1cccnc1)n2C1CC1 | cell-free assay, competition with immobilised ligand | 1 µM | 100% |
| CN(CCCC(F)(F)F)c1nccc(-c2cnn3ncccc23)n1 | binding | 1 µM | 98% |
| O=C(Nc1c[nH]nc1C(=O)NC1CCNCC1)c1cc(F)cc(F)c1 | binding, competition with immobilised ligand | 1 µM | 100% |
| O=C(Nc1cccnn1)N1CCC(=Cc2cccc(Oc3ccc(C(F)(F)F)cn3)c2)CC1 | cell-free assay, competition with immobilised ligand | 1 µM | 72% |
| COc1ccnn2ncc(-c3ccnc(N(C)C)n3)c12 | binding | 1 µM | 79% |
| CN(C)C(=O)Cn1cc(-c2nc([C@@](C)(c3ccc(-c4cnc(N)nc4)cc3)C3CC3)no2)cn1 | cell-free assay, competition with immobilised ligand | 1 µM | 100% |
| N#Cc1ccccc1CSc1nnc2c(n1)[nH]c1ccccc12 | binding, competition with immobilised ligand | 10 µM | 80% |
| CS(=O)(=O)c1cc(C2(NC(=O)c3cncc4c3cnn4-c3ccc(F)cc3)CC2)ccn1 | cell-free assay, competition with immobilised ligand | 1 µM | 100% |
| CC1CCCN1c1nccc(-c2cnn3ncccc23)n1 (centres unmarked) | binding | 1 µM | 100% |
| CC(C)(C)c1ccc(-c2nc(CBr)nn2-c2cccc(O)c2)cc1 | cell-free assay, competition with immobilised ligand | 10 µM | 98% |
| Cc1cc(C)c(-n2ccn3nc(-c4cccnc4)cc23)cc1NC(=O)c1cc(C#N)cc(S(F)(F)(F)(F)F)c1 | cell-free assay, competition with immobilised ligand | 0.1 µM | 82.2% |
